Compound activity as filed in PubChem.
Hits are enriched below; roughly 2.4% of the tested compounds scored in any of these assays.
EWS-Fli block = blocks EWS/Fli oncoprotein-driven transcription. A673 NR0B1-luciferase reporter, viability-normalised. inhibition, % at 12.6 µM. hit rate 0.67% among 350,000;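 active = mean inhibition of at least 50% after viability correction, with every replicate also passing that limit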;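 also: firefly luciferase signal divided by Alamar Blue viability fluorescence both relative to DMSO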
rRNA inh HTS = selective bacterial rRNA inhibition in E. coli; E. coli WT GFP vs humanized-ribosome RFP mutants, fluorescence, 24 h; hits give low values; DMSO median 0, no signal -100; GFP signal change (wild-type ribosome), % (no concentration beside the values); hit rate 1.6% among 350,000;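 active = significant combined selectivity score with lowered wild-type GFP, culture density cut under 30%, mutant RFP and density less affected; inactive = any of these conditions unmet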
E-selectin induc = induces E-selectin expression in human endothelial cells; P16581; AID 686992; hit rate 0.37% among 260,000; HUVEC E-selectin immunofluorescence imaging; normalized: neutral wells 0, TNF-alpha wells 100; activation, % at 7.58 µM;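 active = mean E-selectin-positive cell signal at least 10% of the positive control, reached in at least 60% of replicates, without over 20% cell loss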
Target sequence (P16581 whole entry, looked up): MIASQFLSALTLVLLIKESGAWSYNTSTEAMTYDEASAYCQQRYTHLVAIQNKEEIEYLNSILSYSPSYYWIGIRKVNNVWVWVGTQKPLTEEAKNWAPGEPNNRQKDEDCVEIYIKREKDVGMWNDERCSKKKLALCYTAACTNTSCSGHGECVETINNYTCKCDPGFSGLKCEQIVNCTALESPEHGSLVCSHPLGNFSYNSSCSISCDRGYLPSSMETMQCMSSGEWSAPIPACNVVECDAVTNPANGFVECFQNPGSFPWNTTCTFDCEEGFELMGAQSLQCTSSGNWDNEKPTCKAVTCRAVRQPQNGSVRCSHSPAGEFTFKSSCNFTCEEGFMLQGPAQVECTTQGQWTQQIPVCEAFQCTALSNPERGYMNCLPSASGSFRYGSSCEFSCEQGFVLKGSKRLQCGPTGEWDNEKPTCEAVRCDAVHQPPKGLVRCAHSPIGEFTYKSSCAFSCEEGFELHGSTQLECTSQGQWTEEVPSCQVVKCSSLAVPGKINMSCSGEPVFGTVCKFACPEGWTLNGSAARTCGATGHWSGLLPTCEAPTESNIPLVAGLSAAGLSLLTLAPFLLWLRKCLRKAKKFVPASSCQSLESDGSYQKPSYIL
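System: HUVEC, human umbilical vein endothelial cells; quantity: 3,000 cells/well; buffer or medium: EGM-2 medium, gelatin-coated wells; dosing: single-point compound dose; detection: immunofluorescence imaging; evaluation: % PE-positive cells; benchmarks: TNF-alpha, DMSO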
LGR2 antag = blocks bursicon-induced cAMP signaling via Drosophila LGR2 | HEK293 LGR2, CRE-luciferase, bursicon-stimulated, 4 h | inhibition, % at 9.99 µM | hit rate 0.35% among 380,000 | AID 720647;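 active = drop in luminescence signal, shown as inhibition above about 50% in the replicate tests, limit read from the data, passing the limit was not always enough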;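 also: agonist challenge used bursicon conditioned medium at about half maximal strength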
Hits are given with their value.

For COc1ccc(NC(=O)Nc2ccc3c(c2)C(=O)N([C@@H](C)CO)C[C@@H](C)[C@@H](CN(C)Cc2ccc(C(F)(F)F)cc2)OCCCC[C@H](C)O3)cc1 the results were EWS-Fli block inactive, rRNA inh HTS inactive, E-selectin induc inactive and LGR2 antag inactive.
Screening CCCCSc1nc2c(cnn2-c2ccccc2)c(=O)n1N returned EWS-Fli block inactive, rRNA inh HTS inactive, E-selectin induc inactive and LGR2 antag inactive.
S=c1[nH]nc(C2(c3ccccc3)CCCC2)o1 was read as EWS-Fli block inactive, rRNA inh HTS inactive, E-selectin induc inactive and LGR2 antag inactive.
Cc1ccc(C(=O)Nc2ccc(NC(=O)c3cccs3)cc2)cc1[N+](=O)[O-] was read as EWS-Fli block inactive and rRNA inh HTS inactive.
Screening COc1ccc(S(=O)(=O)Nc2ccc3c(c2)C(=O)N([C@@H](C)CO)C[C@@H](C)[C@@H](CN(C)S(=O)(=O)c2ccc(Cl)cc2)O3)cc1 returned EWS-Fli block inactive, rRNA inh HTS inactive, E-selectin induc inactive and LGR2 antag inactive.
CC1CCCCN1c1ncnc(N)c1[N+](=O)[O-] (stereo unspecified) was read as EWS-Fli block inactive, rRNA inh HTS inactive, E-selectin induc inactive and LGR2 antag inactive.
`CCOCCCNCc1ccc(OC)cc1` gave LGR2 antag inactive.
Screening C[C@@H]1CN(C)C(=O)c2cc(N(C)C)ccc2O[C@H]1CN(C)C returned rRNA inh HTS inactive.
For CCN(C(=O)CCN1C(=O)/C(=C/c2ccccc2)SC1=S)C1CCS(=O)(=O)C1 (stereo unspecified) the results were EWS-Fli block inactive, rRNA inh HTS inactive and LGR2 antag 58.6.
`C[C@@H]1CN([C@H](C)CO)C(=O)c2cccc(NC(=O)Nc3ccc(F)cc3)c2O[C@H]1CN(C)C(=O)Nc1ccc(F)cc1` gave EWS-Fli block inactive, rRNA inh HTS inactive, E-selectin induc inactive and LGR2 antag inactive.
Cc1nn(C)cc1NC(=O)C[C@@H]1CC[C@@H]2[C@@H](COc3ccc(NC(=O)C4CCC4)cc3C(=O)N2C)O1 was read as EWS-Fli block inactive, rRNA inh HTS -16, E-selectin induc inactive and LGR2 antag inactive.
`CCN(CC(=O)Nc1cccc(OC)c1)CC(=O)Nc1ccc(Br)c(C)c1` gave EWS-Fli block inactive, rRNA inh HTS -54.0, E-selectin induc inactive and LGR2 antag inactive.
Fc1ccc(-c2ccc(C3[C@@H]4CN(Cc5nccs5)C[C@H]3N4)cc2)cc1 (stereo partly specified) was read as EWS-Fli block inactive, rRNA inh HTS inactive, E-selectin induc inactive and LGR2 antag inactive.
For COC(=O)C1=C(C)N(Cc2ccc(C(F)(F)F)cc2)C(=NCC2CC2)NC1c1cccc(Cl)c1 (stereo unspecified) the results were EWS-Fli block inactive, rRNA inh HTS inactive, E-selectin induc inactive and LGR2 antag 57.
`CCC(=O)N1CC(=O)N2[C@H](CO)[C@H](c3ccc(C#CCc4ccccc4)cc3)[C@H]2C1` gave rRNA inh HTS inactive, E-selectin induc inactive and LGR2 antag inactive.
`CN1c2ccc(C3=CCCCC3)cc2[C@@H]2[C@@H](CCN2C(=O)C2CC2)[C@H]1CO` gave EWS-Fli block inactive, rRNA inh HTS inactive, E-selectin induc inactive and LGR2 antag inactive.
For C[C@@H]1CCCCO[C@@H](CN(C)C(=O)CCCN(C)C)[C@@H](C)CN([C@H](C)CO)C(=O)c2cc(NS(=O)(=O)c3cn(C)cn3)ccc2O1 the results were EWS-Fli block inactive, rRNA inh HTS inactive, E-selectin induc inactive and LGR2 antag inactive.
Screening O=C(Nc1cnc2ccccn2c1=O)c1ccc(Cl)cc1Cl returned EWS-Fli block inactive, rRNA inh HTS inactive and LGR2 antag 70.6.
For O=C(C[C@@H]1C=C[C@H](NC(=O)CC2CC2)[C@H](CO)O1)NCc1ccccc1 the results were EWS-Fli block inactive, rRNA inh HTS inactive, E-selectin induc inactive and LGR2 antag inactive.
CC[C@H](C)[C@H](NC(N)=O)C(=O)Nc1ccc(S(=O)(=O)NC(C)C)cc1 was read as EWS-Fli block inactive, rRNA inh HTS -22, E-selectin induc inactive and LGR2 antag inactive.
Screening O=C(COC(=O)CCc1nc2ccccc2c(=O)[nH]1)NC(c1ccccc1)c1ccccc1 returned EWS-Fli block inactive, rRNA inh HTS inactive, E-selectin induc inactive and LGR2 antag inactive.
`O=C(C(=O)N1CCC(CNS(=O)(=O)c2ccccc2)CC1)c1cc2ccccc2o1` gave EWS-Fli block inactive, rRNA inh HTS -13.4, E-selectin induc inactive and LGR2 antag inactive.
N#CC1=C(N)Oc2cc3c(cc2C1c1ccc(Cl)cc1)OCO3 (stereo unspecified) was read as EWS-Fli block inactive, rRNA inh HTS -23 and LGR2 antag inactive.
Screening CC(C)C(NC(=O)CSCc1ccc([N+](=O)[O-])cc1)C(C)C returned EWS-Fli block 78, rRNA inh HTS inactive and LGR2 antag inactive.
`Cc1cc(NC(=O)NC(=O)c2ccccc2NC(=O)CN(C)C)ccc1Oc1ncc(Br)cn1` gave EWS-Fli block 58, rRNA inh HTS inactive, E-selectin induc inactive and LGR2 antag inactive.
For COCC(=O)Nc1c(C(=O)Nc2ccc3c(c2)OCCO3)oc2ccccc12 the results were EWS-Fli block inactive, rRNA inh HTS inactive, E-selectin induc inactive and LGR2 antag inactive.
Screening O=Cc1c(OCc2ccccc2)ccc2ccccc12 returned EWS-Fli block inactive, rRNA inh HTS -37 and LGR2 antag inactive.
`CCOc1ccccc1N(CC(=O)Nc1ccc(OC)cc1OC)S(=O)(=O)c1ccccc1` gave EWS-Fli block inactive and rRNA inh HTS inactive.
O=[N+]([O-])c1ccc(/C=N/N2CCN(Cc3ccccc3)CC2)cc1 was read as EWS-Fli block inactive, rRNA inh HTS -16, E-selectin induc inactive and LGR2 antag inactive.
`Cc1cccn2c(=O)c(/C=C(\C#N)C(=O)NCc3ccco3)c(N3CCCCCC3)nc12` gave EWS-Fli block inactive, rRNA inh HTS -29.8, E-selectin induc inactive and LGR2 antag inactive.
Screening CO[C@H]1CN(C)C(=O)c2cc(NC(=O)C3CCOCC3)ccc2OC[C@H](C)N(C(=O)c2ccccc2)C[C@H]1C returned EWS-Fli block inactive, rRNA inh HTS inactive, E-selectin induc inactive and LGR2 antag inactive.
For O=C(Nc1ccc(S(=O)(=O)N2CCOCC2)cc1)c1ccc([N+](=O)[O-])o1 the results were EWS-Fli block inactive, rRNA inh HTS -24 and LGR2 antag inactive.
